Screening results deposited in PubChem BioAssay by several laboratories.
MPTP block: mitochondrial permeability transition pore inhibitors, primary screen, biochemical, isolated mouse mitochondria, absorbance. Ca2+ swelling absorbance, 30 min. AID 602449, 2012. inhibition, % at 10 µM. 360,000 tested, 1.4% active;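 active = inhibition of 50% or more, scaled per plate between neutral and stimulator controls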;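 also: 0% = DMSO wells given calcium and 100% = 1 mM EGTA wells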
DAGLB inhibitor: DAGLB lipase inhibitors, primary screen, biochemical, fluorescence, HTS; Diacylglycerol lipase-beta (Homo sapiens), Q8NCG7; HEK293T DAGLB membrane lysate, EnzChek fluorogenic substrate; inhibition, % at 5.17 µM; 340,000 tested, 0.059% active; in the data active = inhibition above about 34%;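 also: 0% = enzyme with vehicle and 100% = wells lacking enzyme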
TAAR1 antagonist: human TAAR1 antagonists, primary screen, Fluo-8 calcium fluorescence, CHO RD-HGA16 cells; inhibition, % at 3 µM; antagonist; 360,000 tested, 1.5% active;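 active = inhibition above a per-plate cutoff, the mean inhibition of test compounds on that plate plus 3 SD, cut at about 49% in these data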;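 also: 0% = DMSO plus EC80 beta-PEA response and 100% = DMSO alone without agonist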
Target sequence (Q96RJ0 whole entry, looked up): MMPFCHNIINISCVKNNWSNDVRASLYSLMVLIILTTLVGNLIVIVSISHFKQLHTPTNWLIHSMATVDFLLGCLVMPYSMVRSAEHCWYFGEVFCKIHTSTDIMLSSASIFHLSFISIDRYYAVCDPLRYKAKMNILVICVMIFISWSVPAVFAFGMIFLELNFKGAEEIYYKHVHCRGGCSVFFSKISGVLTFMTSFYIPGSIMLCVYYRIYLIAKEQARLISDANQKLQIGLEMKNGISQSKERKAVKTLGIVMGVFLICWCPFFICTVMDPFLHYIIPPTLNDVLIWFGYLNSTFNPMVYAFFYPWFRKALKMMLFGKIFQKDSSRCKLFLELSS
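test system = CHO RD-HGA16 cells bearing hTAAR1 | replication = singlicate | controls = DMSO-only wells and EC80 β-PEA-stimulated wells | reagent = EC80 β-phenethylamine stimulus | read-out basis = percent inhibition of PEA-evoked calcium signal, max/basal emission ratio | schedule = seeding 17-24 h prior, 75-min 37 °C, 30-min RT dye loading | signal = kinetic Fluo-8 calcium fluorescence measurement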
TAAR1 ag: human TAAR1 agonists, primary screen, Fluo-8 calcium fluorescence, CHO RD-HGA16 cells; vehicle wells 0%, saturating PEA agonist 100%; 360,000 tested, 0.99% active; activation, % at 3 µM; AID 624467, 2012;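 active = activation above the mean activation of all test compounds in the run plus 3 SD, cut at about 38% in these data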
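System: CHO-derived RD-HGA16 cells with stable Gα16 and human TAAR1. Times: 17-24 h plating, Fluo-8 75 min 37 °C, 30 min RT. Measured by: calcium-sensitive Fluo-8 signal, excitation 470-495, emission 515-575 nm. Read-out basis: % activation relative to PEA EC100 response. Control set: DMSO and PEA EC100. Repeats: no replicates (n 1).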
GPR7 antagonist: GPR7 receptor antagonists, primary screen, cell-based, fluorescence, single concentration; GPR7-expressing cells, fluorescence antagonist assay; 290,000 tested, 1.1% active; Neuropeptides B/W receptor type 1 (Homo sapiens), P48145; AID 1861, 2009; inhibition, % at 4.4 µM; in the data active = inhibition above about 16%, passing the limit was not always enough;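 also: cells stimulated with the agonist NPW; 0% = agonist with vehicle and 100% = vehicle without agonist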
Target sequence (P48145 whole entry, looked up): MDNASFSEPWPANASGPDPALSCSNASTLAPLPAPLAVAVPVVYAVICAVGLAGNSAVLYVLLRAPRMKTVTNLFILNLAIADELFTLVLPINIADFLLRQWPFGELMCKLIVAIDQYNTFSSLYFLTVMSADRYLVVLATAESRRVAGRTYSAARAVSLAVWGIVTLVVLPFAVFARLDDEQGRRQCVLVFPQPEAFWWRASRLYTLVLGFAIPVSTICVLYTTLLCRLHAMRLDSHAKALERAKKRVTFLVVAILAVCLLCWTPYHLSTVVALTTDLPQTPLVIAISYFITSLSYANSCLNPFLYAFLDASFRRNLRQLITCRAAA
GPR7 antag conf: GPR7 receptor antagonists, confirmation, cell-based, fluorescence, single concentration. AID 1952, 2009. shares compounds with GPR7 antagonist. inhibition, % at 4.4 µM. GPR7-expressing cells, calcium fluorescence antagonist mode. 2,400 tested, 52% active; in the data active = inhibition above about 24%;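 also: stimulated with the GPR7 agonist NPW; 0% = agonist plus vehicle and 100% = vehicle alone without agonist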
MCHR1 antag: MCHR1 antagonists in cells, counter-screen for GPR7 antagonist project, cell-based, fluorescence, human. AID 2148, 2009. MCHR1-expressing cells, fluorescence antagonist assay. inhibition, % at 4.4 µM. shares compounds with GPR7 antagonist. 2,400 tested, 62% active;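 also: 0% = vehicle with agonist and 100% = vehicle without agonist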
DAGLB confirm: DAGLB lipase inhibitors, retest, confirmation, biochemical, fluorescence, HEK293T membranes. shares compounds with DAGLB inhibitor. HEK293T DAGLB membrane lysate, EnzChek fluorogenic substrate. inhibition, % at 5.17 µM. 190 tested, 73% active;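 active = mean inhibition over triplicate wells above a set limit taken from the primary lipase screen, cut at about 34% in these data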;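 also: 0% = DAGLB with DMSO and 100% = wells lacking DAGLB enzyme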
Rh123 counter: fluorescence retest of MPTP screen hits in isolated mitochondria, single concentration | shares compounds with MPTP block | membrane potential, Rhodamine 123 fluorescence | inhibition, % at 10 µM | 5,000 tested, 78% active | AID 624504, 2012;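 also: 0% = DMSO vehicle and 100% = positive control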
MPTP swell DR: mitochondrial permeability transition pore inhibitors, dose response, biochemical, absorbance, uHTS hits. shares compounds with MPTP block. isolated mitochondria swelling. IC50, µM. 780 tested, 58% active. AID 651561, 2012; in the data active = IC50 below about 20 µM
MPTP cs DR: fluorescent counter-screen in isolated mitochondria, dose response, counter-screen for MPTP inhibitor project, biochemical, fluorescence, uHTS hits | shares compounds with MPTP block | isolated mitochondria counterscreen, fluorescence read-out | IC50, µM | 780 tested, 49% active; in the data active = IC50 below about 80 µM
TAAR1 ag conf: human TAAR1 agonists, retest of hits, confirmation, Fluo-8 calcium fluorescence, CHO RD-HGA16 cells | scaled: DMSO 0%, maximal phenethylamine 100% | activation, % at 3 µM | AID 651783, 2012 | 2,400 tested, 82% active | shares compounds with TAAR1 ag;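 active = activation above a cutoff set at the run's mean compound activation plus 3 SD, cut at about 39% in these data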
Ga16 ag counter: nonselective calcium mobilization agonists, CHO-Ga16 cells, counter-screen for hTAAR1 agonist project, cell-based, fluorescence, CHO-Ga16 parental line; activation, % at 3 µM; shares compounds with TAAR1 ag; 2,400 tested, 50% active; Fluo-8 calcium fluorescence; normalized to maximal ATP response, DMSO zero; AID 651787, 2012;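 active = activation above the run cutoff, the mean activation over all tested wells plus 3 SD, cut at about 12% in these data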;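 also: 0% = DMSO wells and 100% = maximal ATP response on the peak over basal ratio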
TAAR1 desens: TAAR1 desensitization by agonist hits, confirmation, counter-screen for TAAR1 agonist project, cell-based, fluorescence, tachyphylaxis. shares compounds with TAAR1 ag. CHO RD-HGA16 hTAAR1, Fluo-8 calcium, beta-PEA response inhibition. 2,400 tested, 46% active. AID 651951, 2012. inhibition, % at 3 µM;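 active = inhibition above the run cutoff, the mean inhibition of all test compounds plus 3 SD, cut at about 49% in these data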;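 also: beta-PEA stimulus applied at its EC80; loss of beta-PEA calcium signal after compound pretreatment read as receptor desensitization; 0% = DMSO with beta-PEA at EC80 and 100% = DMSO alone without agonist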
Ga16 nonsel ant: inhibition of ATP-evoked calcium response in CHO-Ga16 cells, counter-screen for TAAR1 agonist project, cell-based, fluorescence; inhibition, % at 3 µM; shares compounds with TAAR1 ag; 2,400 tested, 39% active; CHO-Ga16 ATP-induced calcium, Fluo-8 fluorescence;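 active = inhibition above the plate's mean compound inhibition plus 3 SD, computed per plate, cut at about 22% in these data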;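 also: 0% = EC80 ATP with DMSO and 100% = DMSO wells without ATP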
* hit, by the source's call. Most compounds without a hit are left out; they make up all but 4% or so of the library. Rule as the data show it, unless noted: active = inhibition above about 22%; inactive = the rest.

What do the screens show for `CCOC(=O)C(O)(c1ccc(NC(=S)NC(=O)c2ccc(Cl)cc2Cl)cc1)C(F)(F)F` (stereo not drawn)?
MPTP block: 4; DAGLB inhibitor: -9; TAAR1 antagonist: 79*; TAAR1 ag: 78*; GPR7 antagonist: 60*; GPR7 antag conf: 86*; MCHR1 antag: 93*; TAAR1 ag conf: 74*; Ga16 ag counter: 45*; TAAR1 desens: 93*; Ga16 nonsel ant: 73*

Results for CCOP(=S)(OCC)SCCSCC ?
MPTP block: 0; DAGLB inhibitor: -5; TAAR1 antagonist: -15; TAAR1 ag: -1

What do the screens show for `COc1ccccc1/C=C1\C(=O)NC(=S)N(c2ccccc2)C1=O`?
MPTP block: 2; DAGLB inhibitor: 2; TAAR1 antagonist: -24; TAAR1 ag: 0; GPR7 antagonist: -6

What do the screens show for `O=C(Nc1ccc(Cl)cc1)Nc1nccs1`?
MPTP block: 86*; DAGLB inhibitor: 0; TAAR1 antagonist: 33; TAAR1 ag: 50*; GPR7 antagonist: 30*; GPR7 antag conf: 28*; MCHR1 antag: 42*; Rh123 counter: 89*; TAAR1 ag conf: 56*; Ga16 ag counter: 8; TAAR1 desens: 34; Ga16 nonsel ant: 22*

What do the screens show for `CCN(CC)c1ccc(/C=C/[N+](=O)[O-])cc1`?
MPTP block: 12; DAGLB inhibitor: -15; TAAR1 antagonist: 90*; TAAR1 ag: 227*; GPR7 antagonist: 22*; GPR7 antag conf: 55*; MCHR1 antag: 84*; TAAR1 ag conf: 51*; Ga16 ag counter: 58*; TAAR1 desens: 51*; Ga16 nonsel ant: 59*

Results for CC(=O)c1ccc2c(c1)C1C(Cl)C(Sc3ccccc3[N+](=O)[O-])CC1C(C(=O)O)N2 (stereo not drawn) ?
MPTP block: -1; DAGLB inhibitor: 36*; TAAR1 antagonist: 14; TAAR1 ag: 2; GPR7 antagonist: -10; DAGLB confirm: 31

How did CN1CC(C(=O)c2cccs2)C(c2ccc(Cl)cc2)C1 (stereo not drawn) do in these assays?
MPTP block: 0; DAGLB inhibitor: -3; TAAR1 antagonist: -23; TAAR1 ag: 1; GPR7 antagonist: 15

What do the screens show for `CCOC(=O)C(O)(c1ccc(NC(=S)NC(=O)c2ccc(Cl)cc2Cl)c(C)c1)C(F)(F)F` (stereo not drawn)?
MPTP block: 87*; DAGLB inhibitor: -2; TAAR1 antagonist: 99*; TAAR1 ag: 76*; GPR7 antagonist: 88*; GPR7 antag conf: 93*; MCHR1 antag: 97*; Rh123 counter: 90*; TAAR1 ag conf: 96*; Ga16 ag counter: 56*; TAAR1 desens: 107*; Ga16 nonsel ant: 85*

What do the screens show for `CCCCOc1ccc(CCN)cc1Cl`?
MPTP block: 92*; DAGLB inhibitor: 0; TAAR1 antagonist: 67*; TAAR1 ag: 87*; GPR7 antagonist: 29*; GPR7 antag conf: 26*; MCHR1 antag: 30*; Rh123 counter: -17; MPTP swell DR: 6.6*; MPTP cs DR: >80; TAAR1 ag conf: 99*; Ga16 ag counter: 18*; TAAR1 desens: 84*; Ga16 nonsel ant: 12

What do the screens show for `O=C(O)c1cccc2c1NC(C(=O)O)C1CC(Sc3ccccc3[N+](=O)[O-])C(Cl)C21` (stereo not drawn)?
MPTP block: 2; DAGLB inhibitor: 39*; TAAR1 antagonist: -7; TAAR1 ag: 0; GPR7 antagonist: -6; DAGLB confirm: 13

What do the screens show for `NP(=O)(OCCCCc1ccccc1)Oc1ccccc1Cl` (stereo not drawn)?
MPTP block: -1; DAGLB inhibitor: 39*; TAAR1 antagonist: 10; TAAR1 ag: 3; GPR7 antagonist: 8; DAGLB confirm: 40*

Results for CCC(=NCCc1ccccc1)c1c(O)[nH]c(=O)[nH]c1=O ?
MPTP block: 2; DAGLB inhibitor: 1; GPR7 antagonist: -18; Ga16 ag counter: 3; Ga16 nonsel ant: 4

How did CC(C)(C#CCCCCC#CC(C)(C)[N+](C)(C)C)[N+](C)(C)C do in these assays?
GPR7 antagonist: -11

What do the screens show for `S=C(c1ccc(Cl)cc1)N1CCOCC1`?
MPTP block: 0; DAGLB inhibitor: -4; TAAR1 antagonist: 8; TAAR1 ag: 6; GPR7 antagonist: -18

What do the screens show for `O=C(Nc1nccs1)C(Cl)(Cl)Cl`?
MPTP block: -3; DAGLB inhibitor: 0; TAAR1 antagonist: 11; TAAR1 ag: 10; GPR7 antagonist: -11
